In ChEMBL document CHEMBL1795261, “HIF-1α inhibitors: synthesis and biological evaluation of novel moracin O and P analogues” (Eur J Med Chem, 2011):
Calls of active or inactive are those of the source. The rule behind the calls is not given here.

What was measured:
[1] = molecular target: T1, Hypoxia-inducible factor 1-alpha (Homo sapiens, UniProt Q16665); assay: Inhibition of hypoxia-induced HIF1alpha activation in human Hep3B cells after 16 hrs by HRE-luciferase reporter assay; type: cell-based; conditions: hep 3b2
Target sequence in this assay (Q16665 whole entry): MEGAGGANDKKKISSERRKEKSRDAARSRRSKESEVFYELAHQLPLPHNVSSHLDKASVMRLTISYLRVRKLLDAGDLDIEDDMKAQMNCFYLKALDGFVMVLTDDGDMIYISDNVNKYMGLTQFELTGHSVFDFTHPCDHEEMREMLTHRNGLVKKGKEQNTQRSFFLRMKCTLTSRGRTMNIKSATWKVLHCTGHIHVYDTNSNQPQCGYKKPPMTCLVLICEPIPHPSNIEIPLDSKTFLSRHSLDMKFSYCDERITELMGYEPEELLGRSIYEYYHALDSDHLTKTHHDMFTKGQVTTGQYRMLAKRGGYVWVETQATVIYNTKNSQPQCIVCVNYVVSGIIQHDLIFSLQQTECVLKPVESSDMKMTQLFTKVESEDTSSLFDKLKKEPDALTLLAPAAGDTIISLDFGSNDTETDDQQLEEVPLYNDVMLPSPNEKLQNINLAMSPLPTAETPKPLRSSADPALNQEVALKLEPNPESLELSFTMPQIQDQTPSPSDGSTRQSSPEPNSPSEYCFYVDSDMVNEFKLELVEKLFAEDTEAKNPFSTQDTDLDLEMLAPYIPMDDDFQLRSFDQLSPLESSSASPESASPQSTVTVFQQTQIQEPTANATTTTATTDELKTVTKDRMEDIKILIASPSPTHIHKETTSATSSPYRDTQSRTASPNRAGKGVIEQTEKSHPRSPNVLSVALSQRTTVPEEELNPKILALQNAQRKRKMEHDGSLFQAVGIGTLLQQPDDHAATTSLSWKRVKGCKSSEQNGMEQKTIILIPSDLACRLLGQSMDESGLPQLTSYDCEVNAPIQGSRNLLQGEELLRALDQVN

[2] = Cytotoxicity against human Hep3B cells after 24 hrs by MTT assay; type: cell-based, Hep 3B2
[3] = molecular target: T1, Hypoxia-inducible factor 1-alpha; assay: Inhibition of hypoxia-induced HIF1alpha protein accumulation in nucleus of human Hep3B cells after 12 hrs by Western blot analysis; type: functional, cell-based; conditions: Hep 3B2
Outline: (§1)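 Hep3B cells were kept under normoxia or hypoxia for 12 h with or without compound. HIF-1α in nuclear extracts was detected by western blot, with the same blot reprobed for topoisomerase-I as loading control. Bands were quantified by image scanning in arbitrary units.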
Target sequence in this assay (Q16665 whole entry, looked up): as the sequence (Q16665 whole entry) above

[4] = molecular target: T1, Hypoxia-inducible factor 1-alpha; assay: Inhibition of HIF1alpha-mediated VEGF production in human Hep3B cells under hypoxic condition after 17.5 hrs by ELISA; type: cell-based; conditions: Hep 3B2
Outline: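 Hep3B cells were held under normoxia or hypoxia for 17.5 h with or without compound. Secreted VEGF was then measured by ELISA in the culture supernatant.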
Target sequence in this assay (Q16665 whole entry, looked up): as the sequence (Q16665 whole entry) above

[5] = molecular target: T1, Hypoxia-inducible factor 1-alpha; assay: Inhibition of hypoxia-induced HIF1alpha protein accumulation in nucleus of human Hep3B cells after 12 hrs at 10 uM by Western blot analysis; type: functional, cell-based; conditions: Hep 3B2; outline: as §1
Target sequence in this assay (Q16665 whole entry, looked up): as the sequence (Q16665 whole entry) above

Row | SMILES | IC50 [1] | inhibition [3] | inhibition [4] | inhibition [5] | IC50 [2]
1 | CC(C)(O)C1Cc2ccc(OC(=O)c3ccc(-c4cccc([N+](=O)[O-])c4)cc3)cc2O1 (stereo not drawn) | > 30000 nM | – | – | – | > 30 µM
2 | CC1(C)Oc2cc(OC(=O)c3ccc(-c4ccc(F)cc4F)cc3)ccc2CC1O (stereo not drawn) | 17600 nM | – | – | – | > 30 µM
3 | CC1(C)Oc2cc(OC(=O)c3ccc(Br)cc3)ccc2CC1O (stereo not drawn) | 16800 nM | – | – | – | > 30 µM
4 | CC1(C)Oc2cc(OC(=O)c3ccc(O)cc3)ccc2CC1O (stereo not drawn) | > 30000 nM | – | – | – | > 30 µM
5 | CC1(C)Oc2cc(OC(=O)c3ccc(-c4cccc([N+](=O)[O-])c4)cc3)ccc2CC1O (stereo not drawn) | 17500 nM | – | – | – | > 30 µM
6 | CC1(C)Oc2cc(OC(=O)c3ccc(OCc4ccccc4)cc3)ccc2CC1O (stereo not drawn) | 12900 nM | – | – | – | > 30 µM
7 | CC(C)(O)C1Cc2ccc(OC(=O)c3cc(OCc4ccccc4)cc(OCc4ccccc4)c3)cc2O1 (stereo not drawn) | 26200 nM | – | – | – | > 30 µM
8 | CC1(C)Oc2cc(OC(=O)c3ccc(-c4cccc(C#N)c4)cc3)ccc2CC1O (stereo not drawn) | > 30000 nM | – | – | – | > 30 µM
9 | CC(C)(O)C1Cc2ccc(OC(=O)c3ccc(Br)cc3)cc2O1 (stereo not drawn) | > 30000 nM | – | – | – | > 30 µM
10 | CC1(C)Oc2cc(OC(=O)c3cc(OCc4ccccc4)cc(OCc4ccccc4)c3)ccc2CC1O (stereo not drawn) | 2600 nM | – | – | – | > 30 µM
11 | CC1(C)Oc2cc(OC(=O)c3ccc(OCc4ccccc4)c(OCc4ccccc4)c3)ccc2CC1O (stereo not drawn) | 7300 nM | – | – | – | > 30 µM
12 | Cn1cncc1-c1cc2cc3c(cc2o1)OC(C(C)(C)O)C3 (stereo not drawn) | > 30 nM | – | – | – | > 30 µM
13 | CC1(C)Oc2cc(OC(=O)c3ccc(O)c(O)c3)ccc2CC1O (stereo not drawn) | > 30000 nM | – | – | – | > 30 µM
14 | COc1cccc(-c2ccc(C(=O)Oc3ccc4c(c3)OC(C(C)(C)O)C4)cc2)c1 (stereo not drawn) | > 30000 nM | – | – | – | > 30 µM
15 | CC1(C)Oc2cc(OC(=O)c3cccc(OCc4ccccc4)c3)ccc2CC1O (stereo not drawn) | 5300 nM | – | – | – | > 30 µM
16 | CC1(C)Oc2cc(OC(=O)c3cc(O)cc(O)c3)ccc2CC1O (stereo not drawn) | > 30000 nM | – | – | – | > 30 µM
17 | COc1cccc(-c2ccc(C(=O)Oc3ccc4c(c3)OC(C)(C)C(O)C4)cc2)c1 (stereo not drawn) | 17200 nM | – | – | – | > 30 µM

More lines, main results first:

Row | IC50 [1] | inhibition [3] | inhibition [4] | inhibition [5] | SMILES | IC50 [2]
18 | 10700 nM | – | – | – | CC1(C)Oc2cc3oc(-c4cc(O)cc(O)c4)cc3cc2CC1O (racemic) [(+/-)-MORACIN P] | > 30 µM
19 | 6.76 nM | Dose-dependent effect | – | – | CC(C)(O)[C@H]1Cc2cc3cc(-c4cc(O)cc(O)c4)oc3cc2O1 | –
20 | 6.76 nM | – | – | – | CC(C)(O)C1Cc2cc3cc(-c4cc(O)cc(O)c4)oc3cc2O1 (racemic) [MORACIN O] | > 30 µM
21 | 46 nM | – | – | – | CC(C)(O)C1Cc2cc3cc(-c4cccc(O)c4)oc3cc2O1 (stereo not drawn) | > 30 µM
22 | 54 nM | – | – | – | CC(C)(O)C1Cc2cc3cc(-c4ccccc4)oc3cc2O1 (stereo not drawn) | > 30 µM
23 | 54 nM | – | – | – | CCOC(=O)COc1ccc(-c2cc3cc4c(cc3o2)OC(C(C)(C)O)C4)cc1 (stereo not drawn) | > 30 µM
24 | 4.2 nM | Dose-dependent effect | Dose-dependent effect | – | CC(C)(O)C1Cc2cc3cc(-c4ccc(O)cc4)oc3cc2O1 (stereo not drawn) | > 30 µM
25 | 310 nM | – | – | – | Cc1ccc(-c2cc3cc4c(cc3o2)OC(C(C)(C)O)C4)cc1 (stereo not drawn) | > 30 µM
26 | 7 nM | – | – | – | COc1cccc(-c2cc3cc4c(cc3o2)OC(C(C)(C)O)C4)c1 (stereo not drawn) | > 30 µM
27 | 110 nM | – | – | – | COc1ccc(-c2cc3cc4c(cc3o2)OC(C(C)(C)O)C4)cc1 (stereo not drawn) | > 30 µM
28 | 490 nM | – | – | – | CC(C)(O)C1Cc2cc3cc(-c4ccc(OCc5ccccc5)cc4)oc3cc2O1 (stereo not drawn) | > 30 µM
29 | 580 nM | – | – | – | COc1ccccc1-c1cc2cc3c(cc2o1)OC(C(C)(C)O)C3 (stereo not drawn) | > 30 µM
30 | 10.7 nM | – | – | – | CC1(C)Oc2cc3oc(-c4cc(O)cc(O)c4)cc3cc2C[C@H]1O [MORACIN P] | –
31 | > 30000 nM | – | – | – | CC(C)(O)C1Cc2ccc(OC(=O)c3cc(O)cc(O)c3)cc2O1 (stereo not drawn) | > 30 µM
32 | 10 nM | – | – | – | COc1cc(OC)cc(-c2cc3cc4c(cc3o2)OC(C(C)(C)O)C4)c1 (stereo not drawn) | > 30 µM
33 | 1 nM | Dose-dependent effect | – | Active | CC(C)(O)[C@H]1Cc2cc3cc(-c4ccc(O)cc4)oc3cc2O1 | > 30 µM
34 | 1100 nM | – | – | – | CC(C)(O)C1Cc2cc3cc(-c4ccncc4)oc3cc2O1 (stereo not drawn) | > 30 µM
35 | 360 nM | – | – | – | CC(C)(O)C1Cc2cc3cc(-c4cc(F)cc(F)c4)oc3cc2O1 (stereo not drawn) | > 30 µM
